# Laboratory results published in ChEMBL document CHEMBL4270613, “Design, synthesis, biological evaluation and structure-activity relationship of sophoridine derivatives bearing pyrrole or indole scaffold as potential antitumor agents” (Eur J Med Chem, 2018).
# System: HepG2
# Experiment: Antiproliferative activity against human HepG2 cells after 48 hrs by MTT assay
# Format: functional, cell-based
# Conditions: HepG2, 48 h
# Summary of the method: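 HepG2 exposed to compounds for 48 h; MTT readout; camptothecin positive control; IC50 calculated; mean ± SD of three independent experiments, each in triplicate.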
row,IC50,Structure (SMILES)
1,8.62 µM,O=C1/C(=C/c2cn(Cc3cccc(Br)c3)c3ccccc23)CC[C@@H]2[C@H]3CCCN4CCC[C@H](CN12)[C@@H]34
2,3.97 µM,O=C1/C(=C/c2cn(Cc3ccc(OCc4ccccc4)cc3)c3ccc(Br)cc23)CC[C@@H]2[C@H]3CCCN4CCC[C@H](CN12)[C@@H]34
3,10.1 µM,O=C1/C(=C/c2cn(Cc3ccc(OCc4ccc(Br)cc4)cc3)c3ccccc23)CC[C@@H]2[C@H]3CCCN4CCC[C@H](CN12)[C@@H]34
4,29.4 µM,O=C1/C(=C/c2cccn2Cc2ccc(F)cc2)CC[C@@H]2[C@H]3CCCN4CCC[C@H](CN12)[C@@H]34
5,13.5 µM,O=C1/C(=C/c2cccn2Cc2ccccc2Br)CC[C@@H]2[C@H]3CCCN4CCC[C@H](CN12)[C@@H]34
6,4.56 µM,Cc1cc(C)cc(Cn2cc(/C=C3\CC[C@@H]4[C@H]5CCCN6CCC[C@H](CN4C3=O)[C@@H]56)c3ccccc32)c1
7,17.4 µM,O=C1/C(=C/c2cccn2Cc2ccccc2Cl)CC[C@@H]2[C@H]3CCCN4CCC[C@H](CN12)[C@@H]34
8,6.17 µM,O=C1/C(=C/c2cn(Cc3ccc(OCc4ccc(Cl)cc4)cc3)c3ccccc23)CC[C@@H]2[C@H]3CCCN4CCC[C@H](CN12)[C@@H]34
9,15.2 µM,O=C1/C(=C/c2cccc3c2ccn3Cc2ccc(OCc3ccccc3)cc2)CC[C@@H]2[C@H]3CCCN4CCC[C@H](CN12)[C@@H]34
10,13.5 µM,O=C1/C(=C/c2cccn2Cc2ccc(Cl)cc2)CC[C@@H]2[C@H]3CCCN4CCC[C@H](CN12)[C@@H]34
11,4.57 µM,CC(C)(C)c1ccc(Cn2cc(/C=C3\CC[C@@H]4[C@H]5CCCN6CCC[C@H](CN4C3=O)[C@@H]56)c3ccccc32)cc1
12,4.83 µM,O=C1/C(=C/c2cn(Cc3ccc(OCc4ccc(F)cc4)cc3)c3ccccc23)CC[C@@H]2[C@H]3CCCN4CCC[C@H](CN12)[C@@H]34
13,13.6 µM,CC(C)(C)c1ccc(Cn2cccc2/C=C2\CC[C@@H]3[C@H]4CCCN5CCC[C@H](CN3C2=O)[C@@H]45)cc1
14,17.2 µM,COc1cccc(Cn2cccc2/C=C2\CC[C@@H]3[C@H]4CCCN5CCC[C@H](CN3C2=O)[C@@H]45)c1
15,5.72 µM,COc1ccc2c(c1)c(/C=C1\CC[C@@H]3[C@H]4CCCN5CCC[C@H](CN3C1=O)[C@@H]45)cn2Cc1ccc(OCc2ccc(OC(F)(F)F)cc2)cc1
16,8.73 µM,O=C1/C(=C/c2cn(Cc3ccc(OC(F)(F)F)cc3)c3ccccc23)CC[C@@H]2[C@H]3CCCN4CCC[C@H](CN12)[C@@H]34
17,21.2 µM,COc1cc(Cn2cccc2/C=C2\CC[C@@H]3[C@H]4CCCN5CCC[C@H](CN3C2=O)[C@@H]45)cc(OC)c1
18,16.6 µM,O=C1/C(=C/c2cccn2Cc2cccc(Cl)c2)CC[C@@H]2[C@H]3CCCN4CCC[C@H](CN12)[C@@H]34
19,12.6 µM,O=C1/C(=C/c2cccn2Cc2ccc(Br)cc2)CC[C@@H]2[C@H]3CCCN4CCC[C@H](CN12)[C@@H]34
20,9.96 µM,O=C1/C(=C/c2cn(Cc3ccc(OCc4ccccc4)cc3)c3ccccc23)CC[C@@H]2[C@H]3CCCN4CCC[C@@H](CN12)[C@@H]34

row,IC50,Structure (SMILES)
1,14.8 µM,Cc1cc(C)cc(Cn2cccc2/C=C2\CC[C@@H]3[C@H]4CCCN5CCC[C@H](CN3C2=O)[C@@H]45)c1
2,6.95 µM,O=C1/C(=C/c2cn(Cc3ccccc3)c3ccccc23)CC[C@@H]2[C@H]3CCCN4CCC[C@H](CN12)[C@@H]34
3,9.78 µM,O=C1/C(=C/c2cn(Cc3c(Cl)cccc3Cl)c3ccccc23)CC[C@@H]2[C@H]3CCCN4CCC[C@H](CN12)[C@@H]34
4,18.1 µM,Cc1cccc(Cn2cccc2/C=C2\CC[C@@H]3[C@H]4CCCN5CCC[C@H](CN3C2=O)[C@@H]45)c1
5,4.16 µM,COc1ccc(Br)c(Cn2cc(/C=C3\CC[C@@H]4[C@H]5CCCN6CCC[C@H](CN4C3=O)[C@@H]56)c3ccccc32)c1
6,16.3 µM,Cc1ccccc1Cn1cc(/C=C2\CC[C@@H]3[C@H]4CCCN5CCC[C@H](CN3C2=O)[C@@H]45)c2ccccc21
7,9.05 µM,O=C1/C(=C/c2cn(Cc3ccccc3Cl)c3ccccc23)CC[C@@H]2[C@H]3CCCN4CCC[C@H](CN12)[C@@H]34
8,5.86 µM,COc1ccc2c(c1)c(/C=C1\CC[C@@H]3[C@H]4CCCN5CCC[C@H](CN3C1=O)[C@@H]45)cn2Cc1ccc(OCc2ccc(C(C)(C)C)cc2)cc1
9,> 50 µM,COc1ccc2c(ccn2Cc2ccc(OCc3ccccc3)cc2)c1
10,16.1 µM,O=C1/C(=C/c2cccn2Cc2ccc3ccccc3c2)CC[C@@H]2[C@H]3CCCN4CCC[C@H](CN12)[C@@H]34
11,3.12 µM,COc1ccc2c(c1)c(/C=C1\CC[C@@H]3[C@H]4CCCN5CCC[C@H](CN3C1=O)[C@@H]45)cn2Cc1ccc(OCc2ccc(F)cc2)cc1
12,7.25 µM,O=C1/C(=C/c2ccc3c(ccn3Cc3ccc(OCc4ccccc4)cc3)c2)CC[C@@H]2[C@H]3CCCN4CCC[C@H](CN12)[C@@H]34
13,6.01 µM,O=C1/C(=C/c2cn(Cc3ccc(OCc4ccc(OC(F)(F)F)cc4)cc3)c3ccccc23)CC[C@@H]2[C@H]3CCCN4CCC[C@H](CN12)[C@@H]34
14,9.39 µM,Cc1ccc(Cn2cc(/C=C3\CC[C@@H]4[C@H]5CCCN6CCC[C@H](CN4C3=O)[C@@H]56)c3ccccc32)cc1
15,6.59 µM,O=C1/C(=C/c2cn(Cc3ccc(Cl)cc3)c3ccccc23)CC[C@@H]2[C@H]3CCCN4CCC[C@H](CN12)[C@@H]34
16,5.94 µM,O=C1/C(=C/c2cn(Cc3ccc(Br)cc3)c3ccccc23)CC[C@@H]2[C@H]3CCCN4CCC[C@H](CN12)[C@@H]34
17,3.08 µM,O=C1/C(=C/c2cn(Cc3ccc(OCc4ccccc4)cc3)c3ccccc23)CC[C@@H]2[C@H]3CCCN4CCC[C@H](CN12)[C@@H]34
18,9.66 µM,COc1ccc(Br)c(Cn2cccc2/C=C2\CC[C@@H]3[C@H]4CCCN5CCC[C@H](CN3C2=O)[C@@H]45)c1
19,6.88 µM,COc1cc(Cn2cc(/C=C3\CC[C@@H]4[C@H]5CCCN6CCC[C@H](CN4C3=O)[C@@H]56)c3ccccc32)cc(OC)c1
20,8.23 µM,COc1ccc(Cn2cc(/C=C3\CC[C@@H]4[C@H]5CCCN6CCC[C@H](CN4C3=O)[C@@H]56)c3ccccc32)cc1

row,IC50,Structure (SMILES)
1,30.1 µM,COc1ccc(Cn2cccc2/C=C2\CC[C@@H]3[C@H]4CCCN5CCC[C@H](CN3C2=O)[C@@H]45)cc1
2,10.9 µM,O=C1/C(=C/c2cccn2Cc2ccccc2)CC[C@@H]2[C@H]3CCCN4CCC[C@H](CN12)[C@@H]34
3,6.07 µM,CC(C)(C)c1ccc(COc2ccc(Cn3cc(/C=C4\CC[C@@H]5[C@H]6CCCN7CCC[C@H](CN5C4=O)[C@@H]67)c4ccccc43)cc2)cc1
4,12.8 µM,O=C1/C(=C/c2cn(Cc3ccc4ccccc4c3)c3ccccc23)CC[C@@H]2[C@H]3CCCN4CCC[C@H](CN12)[C@@H]34
5,8.14 µM,COc1cccc(Cn2cc(/C=C3\CC[C@@H]4[C@H]5CCCN6CCC[C@H](CN4C3=O)[C@@H]56)c3ccccc32)c1
6,5.32 µM,Cc1ccc(COc2ccc(Cn3cc(/C=C4\CC[C@@H]5[C@H]6CCCN7CCC[C@H](CN5C4=O)[C@@H]67)c4ccccc43)cc2)cc1
7,> 50 µM,c1ccc(COc2ccc(Cn3ccc4ccccc43)cc2)cc1
8,7.71 µM,Cc1ccc2c(c1)c(/C=C1\CC[C@@H]3[C@H]4CCCN5CCC[C@H](CN3C1=O)[C@@H]45)cn2Cc1ccc(OCc2ccccc2)cc1
9,> 100 µM,Cn1cccc1/C=C1\CC[C@@H]2[C@H]3CCCN4CCC[C@H](CN2C1=O)[C@@H]34
10,6.31 µM,COc1ccc2c(c1)c(/C=C1\CC[C@@H]3[C@H]4CCCN5CCC[C@H](CN3C1=O)[C@@H]45)cn2Cc1ccc(OCc2ccc(Br)cc2)cc1
11,26.5 µM,O=C1/C(=C/c2cccn2Cc2ccc(OC(F)(F)F)cc2)CC[C@@H]2[C@H]3CCCN4CCC[C@H](CN12)[C@@H]34
12,3.97 µM,COc1ccc2c(c1)c(/C=C1\CC[C@@H]3[C@H]4CCCN5CCC[C@H](CN3C1=O)[C@@H]45)cn2Cc1ccc(OCc2ccc(Cl)cc2)cc1
13,25.3 µM,Cc1ccccc1Cn1cccc1/C=C1\CC[C@@H]2[C@H]3CCCN4CCC[C@H](CN2C1=O)[C@@H]34
14,15.4 µM,O=C1/C(=C/c2cn(Cc3ccccc3Br)c3ccccc23)CC[C@@H]2[C@H]3CCCN4CCC[C@H](CN12)[C@@H]34
15,7.22 µM,O=C1/C(=C/c2cccn2Cc2ccc(OCc3ccccc3)cc2)CC[C@@H]2[C@H]3CCCN4CCC[C@H](CN12)[C@@H]34
16,8.27 µM,Cc1cccc(Cn2cc(/C=C3\CC[C@@H]4[C@H]5CCCN6CCC[C@H](CN4C3=O)[C@@H]56)c3ccccc32)c1
17,4.18 µM,COc1ccc2c(c1)c(/C=C1\CC[C@@H]3[C@H]4CCCN5CCC[C@H](CN3C1=O)[C@@H]45)cn2Cc1ccc(OCc2ccc(C)cc2)cc1
18,17.3 µM,Cc1ccc(Cn2cccc2/C=C2\CC[C@@H]3[C@H]4CCCN5CCC[C@H](CN3C2=O)[C@@H]45)cc1
19,14.3 µM,O=C1/C(=C/c2cn(Cc3ccc(OCc4ccccc4)cc3)c3cc(Cl)ccc23)CC[C@@H]2[C@H]3CCCN4CCC[C@H](CN12)[C@@H]34
20,18.1 µM,CC(C)(C)c1cc(Cn2cccc2/C=C2\CC[C@@H]3[C@H]4CCCN5CCC[C@H](CN3C2=O)[C@@H]45)cc(C(C)(C)C)c1
